Fh CTSL1 inh: cathepsin L1 inhibition, PFM18AAP counter-screen | inhibition, % at 5.96 µM | AID 1906 | 0.49% of 300,000 active | recombinant F. hepatica cathepsin L1, Z-Leu-Arg-MCA fluorescence;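 active means inhibition above the mean of all tested compounds plus 3 SD, set per screening campaign, cut at about 17% in these data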;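 further: 0% = plate median of test compound wells and 100% = 1 µM Z-Phe-Ala-diazomethylketone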
TDP2 inh: blocks human TDP2 phosphodiesterase activity; AID 720702; 0.34% of 370,000 active; recombinant TDP2, T5PNP hydrolysis, p-nitrophenol absorbance 415 nm; inhibition, % at 12.8 µM; O95551;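 active means inhibition above the mean of all tested compounds plus 3 SD, set per campaign, cut at about 25% in these data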;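 further: 0% = DMSO with enzyme and 100% = buffer with substrate but no TDP2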
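System – recombinant human TDP2 · Amount – 120 nM TDP2 per well · Buffer or medium – Mg2+-containing Tris-HCl buffer, pH 7.5 · Reagent – T5PNP substrate, 5 mM · Dosing – 12.8 µM single point, 1% DMSO · Incubation – 2 h at 37 °C · Measured by – epi absorbance · Read-out basis – percent inhibition · Benchmarks – high control without enzyme, low control DMSO plus TDP2 · Repeats – singlicate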
HKDC1 inhibitor: HKDC1 (human) hexokinase inhibition; recombinant HKDC1, G6PDH/diaphorase resazurin coupled fluorescence; inhibition, % at 20 µM; 0.16% of 340,000 active;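 active means inhibition above about 35% when tested at 20 µM, limit read from the data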;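 further: plate controls were DMSO wells with enzyme for no effect and DMSO wells lacking enzyme for full effect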
Target sequence (Q2TB90 whole entry, looked up): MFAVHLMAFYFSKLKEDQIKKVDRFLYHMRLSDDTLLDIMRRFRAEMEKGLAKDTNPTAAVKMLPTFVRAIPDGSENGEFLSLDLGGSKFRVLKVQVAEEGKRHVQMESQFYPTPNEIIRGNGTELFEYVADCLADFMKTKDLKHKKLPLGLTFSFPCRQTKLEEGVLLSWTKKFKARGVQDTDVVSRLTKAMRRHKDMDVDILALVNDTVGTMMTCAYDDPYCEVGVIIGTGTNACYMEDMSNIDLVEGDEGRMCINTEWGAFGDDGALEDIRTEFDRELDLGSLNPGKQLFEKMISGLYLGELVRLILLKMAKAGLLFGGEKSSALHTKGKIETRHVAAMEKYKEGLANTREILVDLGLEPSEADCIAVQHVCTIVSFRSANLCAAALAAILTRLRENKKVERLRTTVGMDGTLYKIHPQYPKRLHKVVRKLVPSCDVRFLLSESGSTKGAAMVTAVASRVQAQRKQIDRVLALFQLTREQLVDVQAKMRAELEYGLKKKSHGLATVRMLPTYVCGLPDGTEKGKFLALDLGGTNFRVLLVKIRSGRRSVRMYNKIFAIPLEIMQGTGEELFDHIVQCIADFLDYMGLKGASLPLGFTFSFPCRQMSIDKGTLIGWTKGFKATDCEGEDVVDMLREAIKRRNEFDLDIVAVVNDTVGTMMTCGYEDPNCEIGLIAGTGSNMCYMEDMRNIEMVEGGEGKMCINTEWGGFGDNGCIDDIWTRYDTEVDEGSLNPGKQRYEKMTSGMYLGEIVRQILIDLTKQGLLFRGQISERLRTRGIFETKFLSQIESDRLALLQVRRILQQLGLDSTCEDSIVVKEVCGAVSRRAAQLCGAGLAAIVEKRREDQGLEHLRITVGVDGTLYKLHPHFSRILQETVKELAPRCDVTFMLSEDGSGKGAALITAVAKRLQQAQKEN
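Assay system – recombinant HKDC1 (HK5) hexokinase enzyme, produced in-house · Input – HKDC1 at 5 µg/mL · Reagent – glucose plus 1 mM ATP as hexokinase substrates · Timing – 90 min reaction incubation at room temperature, dark · Measured by – G6PDH/diaphorase-coupled fluorescence, 1 mM NADP, 100 µM resazurin, 525/613 nm · Benchmarks – DMSO-enzyme wells negative, buffer-substituted wells positive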
GSTO1 inh: GSTO1 inhibition, counter-screen for RBBP9 inhibitors; P78417; 1.1% of 300,000 active; recombinant GSTO1, activity-based probe fluorescence polarization; inhibition, % at 5.96 µM;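 active means inhibition above the campaign mean inhibition plus 3 SD, cut at about 35% in these data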;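 further: 0% = GSTO1-1 with DMSO and 100% = wells lacking GSTO1-1 enzyme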
UCH37 inh: inhibitors of human deubiquitinating enzyme UCH37. Q9Y5K5. purified proteasome/UCH37, Ub-AMC cleavage fluorescence. inhibition, % (test concentration not listed). 0.33% of 330,000 active. AID 588478;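 active means mean inhibition over replicate wells above about 20%, limit read from the data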;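 further: 0% = compound-free wells with enzyme and 100% = wells lacking proteasome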
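Reagent: Ub-AMC substrate; assay system: Proteasome-associated human UCH37 deubiquitinase; controls: no-proteasome and no-compound wells; read-out: % inhibition of Ub-AMC cleavage fluorescence; timing: 30 min preincubation with enzyme, 25 min cleavage at room temperature; signal: AMC fluorescence from Ub-AMC cleavage, excitation 355 nm, emission 460 nm; buffer or medium: Tris-HCl pH 7.4 plus ovalbumin, ATP-MgCl2, DTT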
PAD4 FP inh: blocks human protein arginine deiminase 4. Q9UM07. recombinant PAD4, RCA probe fluorescence polarization. inhibition, % at 6.36 µM. 0.41% of 330,000 active. AID 485272;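 active means percent inhibition above a cutoff equal to the mean of all tested compounds plus 3 SD, cut at about 15% in these data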;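 further: 0% = PAD4 with RCA probe and DMSO and 100% = probe without PAD4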
PAD4 confirm: confirmation of human PAD4 inhibitors; shares compounds with PAD4 FP inh; recombinant PAD4, RCA probe fluorescence polarization; inhibition, % at 6.36 µM; 28% of 1,200 active; AID 488796;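 active means mean inhibition across replicates above the hit cutoff set by the earlier primary screen, cut at about 15% in these data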;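 further: inhibitors block active-site labeling by the probe so polarization falls; 0% = PAD4 with probe and DMSO and 100% = probe without PAD4 enzyme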
Active calls of the source: *; i = inactive; / = not tested or not shown; + = active, no number. In the library only some 1.6% were active in any assay of this set; here they are far more common.

SMILES	Fh CTSL1 inh	TDP2 inh	HKDC1 inhibitor	GSTO1 inh	UCH37 inh	PAD4 FP inh	PAD4 confirm
Nc1nonc1-n1nnc(C(=O)NN=Cc2cccc(Cl)c2)c1CSc1ccc(Cl)cc1	/	/	/	/	3	/	/
COC(=O)c1ccc2c(c1)SC1=C(CCCC1=O)N2	1	6	4	15	1	43*	40*
O=C1CC(Nc2ccc(N3CCOCC3)cc2)C(=O)N1c1ccccc1F (centres undefined)	4	10	-2	5	7	16*	9
O=C(NCc1ccccn1)Nc1ccccc1F	-1	13	-5	3	-3	1	/
O=c1c2ccccc2sn1-c1ccccc1	-3	4	-3	-5	5	36*	41*
Cc1cc(O)ccc1N/C=C/c1onc(C)c1[N+](=O)[O-]	4	1	1	-2	4	37*	3
CC1(C)CC(=O)/C(=C(\O)Cc2ccccc2)C(=NCCc2ccccc2)C1	/	/	/	/	2	/	/
CC(C(Sc1ccccc1N)c1ccccc1)[N+](=O)[O-] (centres undefined)	-1	2	3	-2	/	18*	15*
CCN(CC)C(=O)C(C)N(C#N)c1nc(C)cc(C)n1 (centres undefined)	0	3	-11	5	3	4	/
COc1ccc(CCN2C(=O)CC(Nc3ccc(N4CCOCC4)cc3)C2=O)cc1OC (centres undefined)	0	11	4	4	3	20*	19*
COC(=O)c1cc(C)nc(Sc2ccccc2N)n1	0	1	1	3	/	68*	78*
CCCCC(=O)N/N=C/c1ccc(-c2ccc([N+](=O)[O-])cc2)o1	-1	2	0	-5	/	2	/
O=C(O)C(Cc1ccccc1)N1C(=O)c2ccccc2C1=O (centres undefined)	-3	14	1	8	4	-1	/
O=c1oc2ccc(NS(=O)(=O)c3cccc4cccnc34)cc2s1	-2	-12	5	31	2	36*	23*
CC(=NNC(=O)c1ccc(Cl)c(S(=O)(=O)Nc2ccccc2Cl)c1)c1ccncc1	/	/	/	/	3	/	/
C=CCN1C(=O)/C(=C/c2ccc(OCC(=O)O)cc2)SC1=Nc1nccs1	/	/	/	/	15	/	/
COc1cccc(CNC(=O)COC(=O)C23CC4CC(CC(Cl)(C4)C2)C3)c1	/	5	0	/	1	-2	/
Cc1nc(SCC(=O)NCc2ccccc2)c2oc3ccccc3c2n1	5	-4	-7	3	5	21*	-6
O=S(=O)(c1cccs1)N1CN(Cc2ccco2)c2nc3ccccc3nc21	4	0	2	37*	-1	77*	4
CCCCCCCCOc1ccc(C2OC34CCCCC3C(C#N)(C#N)C2(C#N)C(=N)O4)cc1 (centres undefined)	4	/	7	14	-111	16*	9
O=C(O)COc1ccccc1C=NNC(=O)CN1CCN(Cc2ccc(Cl)cc2)CC1	/	/	/	/	3	/	/
COC(=O)NN=Cc1c(C)[nH]n(-c2ccccc2)c1=O	/	/	/	/	8	/	/
COc1cc(OC)c(OC)cc1/C=N/NC(=O)c1ccc2nc[nH]c2c1	1	-8	1	-10	/	16*	1
Cc1cc(Cl)c(OCCOCCN2CCC(C)CC2)c(Br)c1	4	7	-10	5	2	-2	/
COc1ccccc1N1C(=O)c2ccc(C(=O)Nc3cccc(C(C)=O)c3)cc2C1=O	4	-11	-3	0	3	37*	34*
SMILES	Fh CTSL1 inh	TDP2 inh	HKDC1 inhibitor	GSTO1 inh	UCH37 inh	PAD4 FP inh	PAD4 confirm
COC(=O)c1ccccc1NC(=O)CSc1nc(O)c(-c2ccccc2)c(=O)[nH]1	0	10	-14	2	9	17*	17*
O=C(O)/C=C1\NC(=O)c2ccccc21	0	-11	-3	3	5	-5	/
COc1cccc(NC(=O)CN(C)C(=O)C23CC4CC(CC(Cl)(C4)C2)C3)c1	/	6	-2	/	2	+	-4
CCC(=Nn1nnnc1Nc1ccccc1)c1ccccc1	/	/	/	/	3	/	/
Cc1cccc(NC(=S)NCc2ccc3c(c2)cc(C)n3C)c1C	6	-12	-3	2	0	19*	-4
O=C(CCNS(=O)(=O)c1cccc(C(F)(F)F)c1)NCc1ccco1	/	5	-4	/	0	27*	-1
CN(C)c1ccc(C(CNC(=O)c2ccccc2)c2c[nH]c3ccccc23)cc1 (centres undefined)	4	2	10	-2	3	2	/
Cc1cc(C)cc(NC(=O)COc2ccc3c(C)c(Cc4ccccc4)c(=O)oc3c2)c1	6	/	/	9	-67	0	/
CCN1C=C(Cc2ccc(F)cc2)C2=C(C1)C(c1ccc(F)cc1)C(C#N)=C(N)O2 (centres undefined)	0	-12	-3	2	2	24*	14
CCc1ccc(-c2cc(C)no2)cc1S(=O)(=O)NCCCN1CCN(c2ccccc2)CC1	-2	7	-1	0	3	-2	/
NS(=O)(=O)c1ccc(NC(=S)NCc2ccccc2Cl)cc1	-3	-2	-9	-2	/	-1	/
C(=Nc1ccc(N2CCOCC2)cc1)c1c[nH]c2ccccc12	1	15	4	16	-2	17*	-4
C#CCOCCOCCOCCNc1nc(N2CCN(C(=O)[C@H](Cc3cc4ccccc4[nH]3)n3cc([C@@H](N)C(C)CC)nn3)CC2)nc(N2CCN(C(=O)[C@H](CCCCN)n3cc([C@@H](N)CO)nn3)CC2)n1 (some centres undefined)	-2	/	/	-2	4	-4	/
O=C(NCCCN1CCOCC1)c1ccc(Cl)cc1Cl	11	-3	2	2	-1	15*	1
COCCCNC(=O)C(Cc1ccccc1)NS(=O)(=O)c1ccc2c(c1)c(=O)n(C)c(=O)n2C (centres undefined)	-1	4	-7	5	4	4	/
Cc1ccccc1NC1=C(Cl)C(=O)OC1OC(=O)c1ccccc1C (centres undefined)	-1	1	-1	1	3	44*	-2
Cc1nnc(C)n1N=Cc1ccc2c(c1)OCCO2	/	/	/	/	-4	/	/
CC(=O)Cc1nsc(NC(=O)c2ccc(F)cc2)n1	5	0	-12	5	2	2	/
CCn1c2ccc(C(C)=NO)cc2c2cc(C(C)=NO)ccc21	/	/	/	/	-4	/	/
CCCCc1cc2c(s1)CCCCC2=NO	/	/	/	/	3	/	/
